Values after ≈ are worked out from the molar mass of the structure shown. Each block holds one compound with its values, some of them ahead of it. Active and inactive are the calls of the source. No cut-off for these calls is given here.
Experiments:
[1] = target: GRIA1/CACNG8 (Homo sapiens); assay: Negative allosteric modulation of recombinant human GluA1 flop isoform/TARPgamma8 expressed in HEK293 cells assessed as inhibition of glutamate-induced calcium flux at 100 uM by calcium 5/6 dye based FLIPR assay
Mus musculus [2] = assay: Anticonvulsant activity in albino CF1 mouse model of 60-Hz corneal stimulation induced kindling model assessed as decrease in seizure score at 5 mg/kg/day measured 1 hr post last dose; type: functional, organism-based
Procedure, shortened: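 Mouse corneal kindling model; once-daily oral dosing at 5 mg/kg/day for 5 days, seizure challenge 1 h after dosing. Rotarod test given immediately before challenge. Read-out is the fraction of animals protected (Racine score 3 or lower). N = 12-14 animals per cohort.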

Mus musculus [3] = assay: Anticonvulsant activity in po dosed albino CF1 mouse model of 60-Hz corneal stimulation induced kindling model assessed as decrease of seizure score treated for 1 hr prior to 60-Hz corneal stimulation and measured after 1 hr
Mus musculus [4] = assay: Ex vivo receptor occupancy at TARPgamma8 in mouse assessed as reduction in [3H]JNJ-56022486 receptor labeling at 10 mg/kg, po measured after 1 hr by autoradiography; type: functional
Procedure, shortened: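 Mice given a single 10 mg/kg p.o. dose and sampled over time (n = 3 per time point, ±SEM). GluA/γ-8 receptor occupancy in hippocampus measured by ex vivo autoradiography with [3H]JNJ-56022486 radiotracer. Plasma and brain exposures also measured.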

Mus musculus [5] = assay: Ex vivo receptor occupancy at TARPgamma8 in po dosed mouse assessed as plasma concentration causing 50% reduction in [3H]JNJ-56022486 receptor labeling by autoradiography; type: functional, organism-based
Procedure, shortened: (§1)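 Occupancy measured by ex vivo autoradiography with [3H]JNJ-56022486. ED50 from a Hill fit of occupancy versus dose. Brain and plasma EC50 from fitting occupancy against exposure.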

Mus musculus [6] = assay: Ex vivo receptor occupancy at TARPgamma8 in po dosed mouse assessed as reduction in [3H]JNJ-56022486 receptor labeling by autoradiography; type: functional
Procedure, shortened: as §1

Cytochrome P450 2C9 = Cytochrome P450 2C9 (Homo sapiens, UniProt P11712); assay: Inhibition of CYP2C9 in human liver microsomes using diclofenac as substrate measured after 15 mins in presence of NADPH by LC-MS/MS analysis; type: ADME
[7] = Extraction ratio in human liver microsomes at 1 uM measured after 60 mins by LC-MS/MS analysis; type: ADME, Microsome; conditions: read-out: ERH
Procedure, shortened: (§2)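 Metabolic stability in human and rat liver microsomes at 1 µM compound; reported as extraction ratio.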

[8] = Apparent permeability across apical to basolateral side in MDCK-MDR1 cells at 5 uM measured after 60 mins by LC-MS/MS analysis; type: ADME, cell-based, Canis lupus familiaris; conditions: dog
[9] = Extraction ratio in rat liver microsomes at 1 uM measured after 60 mins by LC-MS/MS analysis; type: ADME, Microsome; conditions: read-out: ERH
Procedure, shortened: as §2

GRIA1/CACNG2 [10] = target: T1, GRIA1/CACNG2 (Homo sapiens, UniProt P42261+Q9Y698); assay: Negative allosteric modulation of recombinant human GluA1 flop isoform/TARPgamma2 expressed in HEK293 cells assessed as inhibition of glutamate-induced calcium flux by calcium 5/6 dye based FLIPR assay; type: cell-based
Procedure, shortened: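 FLIPR Ca2+ flux assay in HEK-293 cells transiently expressing human GluA1o co-transfected with γ-2; glutamate-induced response; reported as pIC50.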

GRIA1/CACNG8 = GRIA1/CACNG8 (Homo sapiens, UniProt P42261+Q8WXS5); assay: Negative allosteric modulation of recombinant human GluA1 flop isoform/TARPgamma8 expressed in HEK293 cells assessed as inhibition of glutamate-induced calcium flux by calcium 5/6 dye based FLIPR assay; type: cell-based
Procedure, shortened: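 FLIPR assay of glutamate-induced Ca2+ flux in HEK-293 cells expressing a human GluA1o-γ-8 fusion construct. At least three assays each run in triplicate; mean pIC50 with standard deviation.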

[11] = Efflux ratio of apparent permeability across basolateral to apical side over apical to basolateral side in MDCK-MDR1 cells at 5 uM measured after 60 mins by LC-MS/MS analysis; type: ADME, cell-based, Canis lupus familiaris; conditions: dog
Procedure, shortened: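 Bidirectional permeability; efflux reported as the ratio of B-to-A over A-to-B apparent permeability.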

[12] = target: T2, Voltage-dependent calcium channel gamma-2 subunit (Rattus norvegicus, UniProt Q71RJ2); assay: Negative allosteric modulation of TARPgamma2 in rat cerebellar purkinje neurons assessed as inhibition of glutamate-induced current at 10 uM at -60 mV holding potential measured at 5 secs interval for 50 to 60 secs by patch-clamp electrophysiology method
T2 sequence (Q71RJ2 whole entry): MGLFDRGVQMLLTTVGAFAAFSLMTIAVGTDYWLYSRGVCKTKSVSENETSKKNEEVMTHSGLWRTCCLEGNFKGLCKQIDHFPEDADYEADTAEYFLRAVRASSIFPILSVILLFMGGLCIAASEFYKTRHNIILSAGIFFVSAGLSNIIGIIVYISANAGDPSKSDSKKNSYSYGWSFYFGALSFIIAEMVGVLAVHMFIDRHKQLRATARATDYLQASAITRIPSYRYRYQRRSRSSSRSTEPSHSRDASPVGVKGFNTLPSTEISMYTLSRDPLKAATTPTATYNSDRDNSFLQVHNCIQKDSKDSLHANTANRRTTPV

[13] = target: T3, Voltage-dependent calcium channel gamma-8 subunit (Rattus norvegicus) (UniProt Q8VHW5); assay: Negative allosteric modulation of TARPgamma8 in rat hippocampal neurons assessed as inhibition of glutamate-induced current at 10 uM at -60 mV holding potential measured at 5 secs interval for 50 to 60 secs by patch-clamp electrophysiology method relative to control
T3 sequence (whole entry): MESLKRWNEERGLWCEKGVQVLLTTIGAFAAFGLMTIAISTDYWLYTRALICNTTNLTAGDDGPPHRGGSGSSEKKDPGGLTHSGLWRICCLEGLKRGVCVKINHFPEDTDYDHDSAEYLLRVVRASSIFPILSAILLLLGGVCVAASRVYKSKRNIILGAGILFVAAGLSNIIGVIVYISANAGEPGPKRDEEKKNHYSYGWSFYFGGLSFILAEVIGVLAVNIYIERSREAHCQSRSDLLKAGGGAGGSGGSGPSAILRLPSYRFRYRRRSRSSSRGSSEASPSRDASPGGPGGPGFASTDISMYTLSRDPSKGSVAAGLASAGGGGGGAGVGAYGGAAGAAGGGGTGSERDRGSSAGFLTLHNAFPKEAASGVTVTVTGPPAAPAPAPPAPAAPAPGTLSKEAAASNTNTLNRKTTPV

[14] = target: T3, Voltage-dependent calcium channel gamma-8 subunit (Rattus norvegicus); assay: Negative allosteric modulation of TARPgamma8 in rat hippocampal neurons assessed as inhibition of glutamate-induced current at 10 uM at -60 mV holding potential by patch-clamp electrophysiology method
GRIA1/CACNG2 [15] = target: T1, GRIA1/CACNG2; assay: Negative allosteric modulation of recombinant human GluA1 flop isoform/TARPgamma2 expressed in HEK293 cells assessed as inhibition of glutamate-induced calcium flux at 100 uM by calcium 5/6 dye based FLIPR assay; type: cell-based; conditions: hek293, 100 µM
Procedure, shortened: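 Counterscreen of FLIPR Ca2+ flux in HEK-293 cells co-transfected with human GluA1o and γ-2, tested up to 100 µM.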

T1 sequence (P42261 whole entry, canonical isoform): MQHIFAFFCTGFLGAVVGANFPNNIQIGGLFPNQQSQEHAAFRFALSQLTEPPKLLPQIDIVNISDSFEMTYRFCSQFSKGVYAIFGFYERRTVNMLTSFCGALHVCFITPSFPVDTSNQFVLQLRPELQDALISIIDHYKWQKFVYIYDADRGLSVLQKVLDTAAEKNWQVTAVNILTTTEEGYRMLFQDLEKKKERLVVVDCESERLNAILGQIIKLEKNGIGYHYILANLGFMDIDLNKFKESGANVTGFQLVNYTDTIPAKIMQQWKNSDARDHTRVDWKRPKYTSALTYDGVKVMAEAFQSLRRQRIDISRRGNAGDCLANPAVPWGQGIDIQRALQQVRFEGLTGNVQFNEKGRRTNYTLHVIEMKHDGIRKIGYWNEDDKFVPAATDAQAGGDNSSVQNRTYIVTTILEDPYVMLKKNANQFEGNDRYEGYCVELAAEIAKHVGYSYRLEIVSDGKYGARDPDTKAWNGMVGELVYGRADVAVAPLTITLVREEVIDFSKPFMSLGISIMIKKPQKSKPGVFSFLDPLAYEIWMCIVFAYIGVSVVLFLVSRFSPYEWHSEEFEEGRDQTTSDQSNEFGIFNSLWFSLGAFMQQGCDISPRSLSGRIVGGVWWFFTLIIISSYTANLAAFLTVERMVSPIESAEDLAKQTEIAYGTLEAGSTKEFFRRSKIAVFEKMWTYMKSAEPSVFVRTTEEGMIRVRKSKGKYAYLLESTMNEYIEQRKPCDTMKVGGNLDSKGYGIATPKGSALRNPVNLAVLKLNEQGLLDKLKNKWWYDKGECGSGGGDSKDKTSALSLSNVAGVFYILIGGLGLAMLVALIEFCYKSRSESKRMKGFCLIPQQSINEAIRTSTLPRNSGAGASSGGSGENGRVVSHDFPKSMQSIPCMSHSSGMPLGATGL
T1 sequence (Q9Y698 whole entry, canonical isoform): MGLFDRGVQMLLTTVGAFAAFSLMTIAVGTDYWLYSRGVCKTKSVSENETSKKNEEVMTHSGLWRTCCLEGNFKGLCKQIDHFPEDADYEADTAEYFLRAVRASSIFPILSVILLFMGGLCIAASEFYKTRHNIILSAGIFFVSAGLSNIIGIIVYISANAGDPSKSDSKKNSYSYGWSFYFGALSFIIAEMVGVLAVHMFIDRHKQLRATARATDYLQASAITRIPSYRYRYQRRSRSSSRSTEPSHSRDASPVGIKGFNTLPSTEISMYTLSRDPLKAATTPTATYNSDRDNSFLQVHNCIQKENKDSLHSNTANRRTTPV
GRIA1/CACNG8, sequence (P42261 whole entry, the tested form may be a part, canonical isoform): as the sequence (P42261 whole entry, canonical isoform) above
GRIA1/CACNG8, sequence (Q8WXS5 whole entry, the tested form may be a part, canonical isoform): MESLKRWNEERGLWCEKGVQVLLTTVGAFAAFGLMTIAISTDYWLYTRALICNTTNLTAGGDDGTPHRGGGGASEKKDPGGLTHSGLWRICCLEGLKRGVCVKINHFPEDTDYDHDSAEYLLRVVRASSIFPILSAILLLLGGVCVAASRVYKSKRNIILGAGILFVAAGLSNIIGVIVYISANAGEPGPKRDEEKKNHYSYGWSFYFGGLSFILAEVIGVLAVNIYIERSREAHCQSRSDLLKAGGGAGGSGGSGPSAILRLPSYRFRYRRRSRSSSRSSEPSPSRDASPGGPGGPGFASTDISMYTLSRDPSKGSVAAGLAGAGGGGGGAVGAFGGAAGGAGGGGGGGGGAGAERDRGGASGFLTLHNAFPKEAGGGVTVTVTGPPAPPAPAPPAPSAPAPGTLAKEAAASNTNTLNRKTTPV
Cytochrome P450 2C9, sequence (P11712 whole entry): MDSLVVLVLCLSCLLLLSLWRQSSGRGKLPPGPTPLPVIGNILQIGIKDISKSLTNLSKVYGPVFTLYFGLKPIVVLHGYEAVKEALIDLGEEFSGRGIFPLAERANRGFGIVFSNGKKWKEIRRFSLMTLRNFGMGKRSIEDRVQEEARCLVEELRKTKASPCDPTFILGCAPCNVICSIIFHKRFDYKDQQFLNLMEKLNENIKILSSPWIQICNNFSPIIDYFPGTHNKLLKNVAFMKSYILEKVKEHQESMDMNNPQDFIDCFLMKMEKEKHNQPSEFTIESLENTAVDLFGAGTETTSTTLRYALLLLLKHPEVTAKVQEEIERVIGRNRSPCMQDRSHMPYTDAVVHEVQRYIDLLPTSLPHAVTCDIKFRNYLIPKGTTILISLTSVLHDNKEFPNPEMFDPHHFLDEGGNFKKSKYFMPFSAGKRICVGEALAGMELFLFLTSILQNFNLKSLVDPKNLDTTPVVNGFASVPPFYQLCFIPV

SMILES: CC(=O)N1CCN(c2nccn3c(-c4ccc5c(c4)CC(=O)N5)c(-c4ccc(F)cc4)nc23)CC1
IC50 ([1]; read-out: pIC50 (converted)): 0.398 nM

SMILES: O=C1Cc2cc(-c3c(-c4ccc(F)cc4)nn4c(N5CCC(O)CC5)nccc34)ccc2N1
Activity (Mus musculus [2]): Active
ED50 (Mus musculus [3]): 1.3 mg/kg
Occ (Mus musculus [4]): > 90%
EC50 (Mus musculus [5]): 0.362 µg/mL (≈ 0.816 µM)
ED50 (Mus musculus [6]): 2.9 mg/kg

SMILES: O=C1CN(c2nccn3c(-c4ccc5c(c4)CC(=O)N5)c(-c4ccc(F)cc4)nc23)CCN1
IC50 ([1]; read-out: pIC50 (converted)): 0.501 nM

SMILES: O=C1Cc2cc(-c3c(-c4ccc(F)cc4)nn4c(N5CCC(F)CC5)nccc34)ccc2N1
IC50 ([1]; read-out: pIC50 (converted)): 5.01 nM
hepatic extraction ratio at 1 h, 1 µM [7]: 0.6
Papp A→B at 1 h, 5 µM [8]: 1.2 ×10⁻⁶ cm/s
hepatic extraction ratio at 1 h, 1 µM [9]: 0.6

SMILES: O=C1CN(c2nccc3c(-c4ccc5c(c4)CC(=O)N5)c(-c4ccc(F)cc4)nn23)CCN1
IC50 ([1]; read-out: pIC50 (converted)): 5.01 nM

SMILES: O=C1Cc2cc(-c3c(-c4ccc(F)cc4)nn4c(N5CCOCC5)nccc34)ccc2N1
IC50 ([1]; read-out: pIC50 (converted)): 0.501 nM

SMILES: Oc1ccc(-n2c(-c3ccc(F)cc3)nc3ccccc32)cc1
IC50 (GRIA1/CACNG2 [10]): 1260 nM
IC50 (GRIA1/CACNG8): 200 nM

SMILES: CC(=O)N1CCN(c2nccc3c(-c4ccc5c(c4)CC(=O)N5)c(-c4ccc(F)cc4)nn23)CC1
IC50 ([1]; read-out: pIC50 (converted)): 0.251 nM
efflux ratio at 1 h, 5 µM [11]: 34
hepatic extraction ratio at 1 h, 1 µM [7]: 0.6
Papp A→B at 1 h, 5 µM [8]: 2.1 ×10⁻⁶ cm/s
hepatic extraction ratio at 1 h, 1 µM [9]: 0.5

Next, values leading:

IC50 ([1]; read-out: pIC50 (converted)): 63.1 nM
SMILES: Nc1ccc(-c2c(-c3ccc(F)cc3)nc3c(N4CCOCC4)nccn23)cc1

IC50 ([1]; read-out: pIC50 (converted)): > 10000 nM
SMILES: CC(=O)Nc1ccc(-c2c(-c3ccc(F)cc3)nc3c(N4CCOCC4)nccn23)cc1

IC50 ([1]; read-out: pIC50 (converted)): 10 nM
SMILES: Oc1ccc(-c2c(-c3ccc(Cl)cc3)nc3c(N4CCOCC4)nccn23)cc1

IC50 ([1]; read-out: pIC50 (converted)): 501 nM
SMILES: COc1ccc(-c2c(-c3ccc(F)cc3)nc3c(N4CCOCC4)nccn23)cc1

IC50 ([1]; read-out: pIC50 (converted)): 0.631 nM
IC50 (Cytochrome P450 2C9): 500 nM
SMILES: Fc1ccc(-c2nc3c(N4CCOCC4)nccn3c2-c2ccc3[nH]ncc3c2)cc1

IC50 ([1]; read-out: IC50): 0.1 nM
SMILES: O=C1Cc2cc(-c3c(-c4ccc(F)cc4)nc4c(N5CCC(F)CC5)nccn34)ccc2N1

IC50 ([1]; read-out: pIC50 (converted)): 12.6 nM
SMILES: Oc1ccc(-c2c(-c3ccc(F)cc3)nc3c(N4CCOCC4)nccn23)cc1

IC50 ([1]; read-out: pIC50 (converted)): 0.398 nM
SMILES: O=C1Cc2cc(-c3c(-c4ccc(F)cc4)nc4c(N5CCC(O)CC5)nccn34)ccc2N1

IC50 (GRIA1/CACNG2 [10]): > 10000 nM
inhibition (INH) [12]: Not Active
inhibition [13]: 50%
inhibition [14]: Dose-dependent effect
IC50 (GRIA1/CACNG8): 126 nM
inhibition (INH) (GRIA1/CACNG2 [15]): Not Active
SMILES: COCCn1cc(-c2c(-c3ccc(Cl)cc3)nc3c(N4CCOCC4)nccn23)cn1

From ChEMBL document CHEMBL4339197, “Discovery of Imidazo[1,2-a]pyrazines and Pyrazolo[1,5-c]pyrimidines as TARP γ-8 Selective AMPAR Negative Modulators” (ACS Med Chem Lett, 2019)
